Source: PubChem (several laboratories)
GRIN3A LBD mod = modulates the human NR3A ligand-binding domain | AID 1259313 | hit rate 2.5% among 340,000 | NR3A LBD differential scanning fluorimetry, Tm shift; 0% = protein alone, 100% = glycine-bound protein | Tm shift relative to glycine control, % at 25 µM;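 active = melting temperature shift of at least 10% of the positive control shift, at one fixed dose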
Beta apoptosis = beta cell apoptosis inhibition; AID 435005; INS-1E cytokine-induced death, ATP luminescence, 48 h; percent of positive-control rescue, neutral wells zero; hit rate 0.8% among 300,000; protection from apoptosis, % (concentration not given with the values);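 active = Every replicate reaches about 75%, or at least half do and their mean reaches it too, limit read from the data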;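 also: 0% = cytokine-treated negative control wells and 100% = positive control rescue; higher means more ATP so stronger rescue from cytokine killing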
CHOP inh = CHOP inhibition in unfolded protein response. CHO-K1 CHOP-promoter luciferase, tunicamycin-induced, 15-18 h. AID 2732. inhibition, % at 10 µM. hit rate 3.8% among 220,000;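 active = compounds that reduced the stress-induced luciferase reporter signal by more than about 70% of percent inhibition, limit read from the data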;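 also: 0% = tunicamycin plus vehicle and 100% = wells without tunicamycin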
CSC inhib = blocks cancer stem cells. inhibition, % at 7.5 µM. hit rate 1.1% among 300,000. cancer stem cell-like cells viability, luminescence. AID 2717; in the data active = inhibition above about 75%; tested in HMLE shEcad cells
T cruzi repl = blocks replication of Trypanosoma cruzi; T. cruzi beta-gal in NIH3T3, luminescence, 90 h; inhibition, % (no concentration beside the values); hit rate 1.4% among 300,000;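 active = mean inhibition across valid replicates above about 55%, limit read from the data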;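 also: signal also drops with host cell toxicity which is not excluded here; 0% = plate median of DMSO wells and 100% = zero luminescence signal; higher percent means less beta-gal luminescence so fewer parasites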
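assay system = mouse NIH/3T3 fibroblasts infected with β-gal-expressing T. cruzi Tulahuen C4 | input = 5,000 NIH/3T3 host cells per well | buffer or medium = DMEM plus 2% FBS | timing = 3 h host attachment, then at least 90 h co-culture | measured by = GalScreen luminescence, 60 min | evaluation = luminescence reflecting intracellular parasite burden, expressed as percent inhibition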
PREPL inhibitor = inhibitors of human prolyl oligopeptidase-like enzyme PREPL | Q4J6C6 | recombinant PREPL, fluorescence polarization activity-based probe | inhibition, % at 5.96 µM | hit rate 0.68% among 320,000 | AID 2751; in the data active = inhibition above about 43%;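 also: 0% = enzyme with DMSO and 100% = wells lacking enzyme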
Target sequence (Q4J6C6 whole entry, looked up): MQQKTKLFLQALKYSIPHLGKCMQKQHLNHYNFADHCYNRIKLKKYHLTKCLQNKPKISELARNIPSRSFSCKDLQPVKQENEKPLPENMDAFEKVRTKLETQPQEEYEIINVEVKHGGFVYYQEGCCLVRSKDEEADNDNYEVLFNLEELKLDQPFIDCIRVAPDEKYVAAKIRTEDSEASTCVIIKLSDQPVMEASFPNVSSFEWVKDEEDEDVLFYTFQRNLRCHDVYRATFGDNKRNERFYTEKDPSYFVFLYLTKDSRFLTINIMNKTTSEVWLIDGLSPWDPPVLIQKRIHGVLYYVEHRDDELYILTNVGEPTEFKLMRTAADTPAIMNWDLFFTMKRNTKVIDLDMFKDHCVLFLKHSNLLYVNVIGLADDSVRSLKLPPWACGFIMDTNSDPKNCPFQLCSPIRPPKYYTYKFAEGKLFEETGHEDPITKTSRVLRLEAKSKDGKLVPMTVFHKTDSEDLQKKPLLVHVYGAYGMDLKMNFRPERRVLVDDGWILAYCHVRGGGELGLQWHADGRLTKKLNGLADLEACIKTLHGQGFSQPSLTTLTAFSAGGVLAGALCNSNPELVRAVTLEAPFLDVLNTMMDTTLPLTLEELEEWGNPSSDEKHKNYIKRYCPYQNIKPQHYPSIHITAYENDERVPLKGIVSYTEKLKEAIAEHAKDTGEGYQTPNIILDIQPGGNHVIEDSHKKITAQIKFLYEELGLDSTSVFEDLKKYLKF
The depositor's hits bear a star; x = no result given. Rows were chosen to be rich in hits. Some 6.7% of all compounds tested hit in one or more screens of this group.

SMILES	GRIN3A LBD mod	Beta apoptosis	CHOP inh	CSC inhib	T cruzi repl	PREPL inhibitor
COc1ccc(Oc2cn[nH]c2-c2ccc(O)cc2O)cc1	15*	10	20	-5	10	7
CN(C)S(=O)(=O)c1cc(NC(=O)Cn2ccsc2=N)ccc1Cl	-1	-9	-4	-13	-8	-15
Cc1ccc(Nc2nc(-c3cccnc3)cs2)cc1Cl	2	0	x	13	59*	24
COc1ccc(NC(=O)Nc2nnc(C(C)(C)C)s2)cc1	-8	-7	-9	-10	8	17
COc1ccc(C(C(=O)NC2CCCCC2)N(C(=O)CCl)c2ccc(OC)cc2)cc1 (stereo unspecified)	-11	-5	9	-11	18	-5
O=C(/C=C\Nc1ccccc1Br)c1ccc2c(c1)OCO2	36*	18	27	43	10	-27
Cc1ccc(OCCC(=O)OC(C)C(=O)Nc2c(C)n(C)n(-c3ccccc3)c2=O)cc1 (stereo unspecified)	2	-8	x	-12	3	5
CCN(CC)S(=O)(=O)c1ccc(O)c(NC(=O)COc2ccc(S(=O)(=O)N3CCOCC3)cc2)c1	-2	x	x	x	x	x
Cc1cn(CC(=O)NCC(C)c2ccccc2)c(=O)[nH]c1=O (stereo unspecified)	0	x	x	x	x	x
CCOC(=O)c1c(NC(NC(=O)C(C)C)C(Cl)(Cl)Cl)sc2c1CCC2 (stereo unspecified)	3	5	53	101*	16	0
O=C1CC(c2ccccc2)CC(O)=C1C=Nc1ccccc1Cl (stereo unspecified)	7	-27	60	9	-33	5
Cc1cc(OCC(=O)NCC2CCC(C(=O)O)CC2)c2c(C)c(C)c(=O)oc2c1 (stereo unspecified)	-2	-1	x	-9	-18	0
CC(=O)N1CCC(=NNc2ccc(S(N)(=O)=O)cc2[N+](=O)[O-])CC1	-1	-4	7	-15	-2	6
Cc1[nH]c2ccccc2c1CCN(Cc1cccnc1)C(=S)Nc1cccc(F)c1	-12	-5	-25	4	58*	8
Cc1csc(=Nc2c(C)n(C)n(-c3ccccc3)c2=O)n1-c1ccccc1	-1	4	-6	-8	-14	2
COc1ccccc1NC(=O)CCN1C(=O)c2ccccc2S1(=O)=O	0	2	5	1	x	10
O=C(c1ccc(CS(=O)c2ccccc2Cl)o1)N1CCN(c2ccccn2)CC1 (stereo unspecified)	0	-3	x	-25	7	9
CC(C)CC(=O)N1CCN(c2ccc(NC(=O)c3ccco3)cc2)CC1	13*	2	x	-21	5	-3
CCCCc1ccc(/C=C2/C(=O)ON=C2c2ccccc2)s1	-5	-4	34	7	28	-9
COc1ccc(Cl)cc1NC(=O)c1nnn(CC(=O)Nc2ccc(OC)c(OC)c2)c1N	-1	-4	x	-6	4	-3
CSc1ccc(/C=C/C(=O)OCC(=O)c2ccc[nH]2)cc1	-1	-4	x	x	x	-2
O=C(NCC1CCCO1)c1cc2ccccc2cc1O (stereo unspecified)	1	3	x	-6	-5	5
CC(=O)Nc1ccc(-c2csc(NC(=O)CCCc3cccs3)n2)cc1	19*	2	5	75*	-20	11
O=C(NNC(=O)c1cc2cc(OC(F)(F)F)ccc2[nH]1)c1cccc(C(F)(F)F)c1	23*	2	5	4	-24	0
COc1ccc(/C=C2\SC(=NCc3ccccc3)NC2=O)cc1	17*	-6	40	-8	-13	-12
SMILES	GRIN3A LBD mod	Beta apoptosis	CHOP inh	CSC inhib	T cruzi repl	PREPL inhibitor
COc1cc(/C=C/C(=O)c2ccc3c(c2)OCCO3)cc(Br)c1OCC(=O)N(C)C	0	-13	x	x	8	-4
COc1cccc(NC(=O)CN(C)C(=O)c2cc(-c3cccc(Br)c3)nc3ccccc23)c1	18*	4	x	36	38	12
Cc1noc(C)c1CSc1nc2sc3c(c2c(=O)n1C)CCCC3	2	-21	76*	x	19	21
CN(CC(=O)Nc1ccccc1Cl)CC(=O)Nc1sc2c(c1C(N)=O)CCC2	2	4	x	x	-7	10
O=C(Nc1cccc(-c2cn3ccsc3n2)c1)c1ccccc1	21*	1	-2	5	-1	-7
CC1(C)N=C(SCC(=O)Nc2ccc(Cl)cc2Cl)C(c2ccccc2)=N1	1	-7	76*	3	6	10
Cc1ccc(S(=O)(=O)N(CC(=O)NCCSc2ccccn2)c2ccccc2F)cc1	1	-1	x	-37	6	-9
O=[N+]([O-])c1cccc(-c2nc(NCc3ccccc3)c3ccccc3n2)c1	339*	14	41	30	46	5
CCc1ccccc1S(=O)(=O)Cc1ccc(C(=O)NCc2ccc3c(c2)OCO3)o1	-1	-13	87*	-7	21	-8
CCn1c2c(c3cc(Br)ccc31)CCC/C2=N\O	-3	-2	90*	-1	20	18
Cc1nc(C(=O)NC2CCCCC2)sc1C1(C)CC(c2cccnc2)=NO1 (stereo unspecified)	x	1	x	2	61*	5
CCOc1ccc(NC(=O)c2cc3ccccc3cc2O)cc1	5	3	75*	27	12	-2
COc1ccc(CN(C)CC2CCCN(CCc3ccccc3C)C2)cc1O (stereo unspecified)	0	x	x	10	31	0
CCCCNc1c(-c2ccc(SC(C)CC)cc2)nc2ccccn12 (stereo unspecified)	-8	16	x	92*	37	9
C#CCNCCS(=O)(=O)N(Cc1ccc(Br)cc1)[C@@H](CC(C)C)C(=O)O	-1	x	x	x	x	x
CCCCc1nc(SCC(=O)N2CCOCC2)c2c(=O)n(C)c(=O)n(C)c2n1	0	-4	x	-6	8	4
CSc1nc(-c2ccc(C)cc2)nc(C(Cl)Cl)n1	1	6	65	72	56*	-8
COc1ccccc1Nc1ncnc2c1c(C)c(C)n2CCCN(C)C	-4	-3	x	1	58*	4
Cc1sc2nc(SCc3ccc(C(=O)O)cc3)n(Cc3ccco3)c(=O)c2c1C	-1	8	4	-12	61*	-11
COc1ccc(S(=O)(=O)N(C)CC(=O)NC2CCCCC2)cc1OC	4	x	27	x	-4	26
CN1CCC(N(C)CC(=O)Nc2cccc(Oc3ccccc3)c2)CC1	0	-4	2	53	62*	16
C/C(=N\NC(=O)c1c(Cl)cnn1C)c1ccc(NC(=O)c2ccc(Br)o2)cc1	14*	3	x	9	12	x
Cn1c(CNC(=O)c2ccco2)nnc1SCC(=O)Nc1ccccc1Cl	13*	-2	x	-9	0	11
C=CCn1c(SCCC)nc2sc3c(c2c1=O)CCc1ccccc1-3	-2	6	-2	83*	32	-6
O=C(CCCCCNc1nc(=S)[nH]c2ccccc12)NCCc1ccc(Cl)cc1	-4	2	83*	30	24	-7
